Measured values published in ChEMBL document CHEMBL1142201, “Tolerance to the glycopeptides vancomycin and teicoplanin in coagulase-negative staphylococci” (2007).

Assays:
Format in all cases: functional
Staphylococcus [1] = assay: Antibacterial activity against coagulase-negative Staphylococcus assessed as bacterial counts at 10 times MIC after 6 hrs
Outline: (§1)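 CLSI time-kill in 50 ml Mueller-Hinton broth. Mean starting inoculum 5.6 log10 CFU/ml; vancomycin or teicoplanin at 10× MIC, with MIC from CLSI agar dilution. Counts taken just before and 6 and 24 h after antibiotic addition: samples diluted 10-fold to avoid carryover and plated in duplicate on prewarmed blood agar. Result given as Δlog CFU/ml; each strain run in duplicate.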

[2] = tested on: Staphylococcus lugdunensis; assay: Reduction of vancomycin-tolerant Staphylococcus lugdunensis 111A53 isolate assessed as bacterial counts at 20 times MIC after 24 hrs by time-kill curve method
Outline: (§2)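 CLSI time-kill in 50 ml Mueller-Hinton broth, mean starting inoculum 5.6 log10 CFU/ml. Vancomycin or teicoplanin at 5×, 10× or 20× the agar-dilution MIC. Viable counts taken before and 6 and 24 h after antibiotic addition; samples diluted 10-fold and plated in duplicate on prewarmed blood agar. Change reported as mean log CFU/ml.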

[3] = tested on: Staphylococcus lugdunensis; assay: Reduction of teicoplanin-tolerant Staphylococcus lugdunensis 111A91 isolate assessed as bacterial counts at 5 times MIC after 6 hrs by time-kill curve method; outline: as §2
[4] = tested on: Staphylococcus lugdunensis; assay: Reduction of teicoplanin-tolerant Staphylococcus lugdunensis 111A91 isolate assessed as bacterial counts at 10 times MIC after 6 hrs by time-kill curve method; outline: as §2
[5] = tested on: Staphylococcus lugdunensis; assay: Reduction of teicoplanin-tolerant Staphylococcus lugdunensis 111A91 isolate assessed as bacterial counts at 20 times MIC after 6 hrs by time-kill curve method; outline: as §2
[6] = tested on: Staphylococcus lugdunensis; assay: Reduction of teicoplanin-tolerant Staphylococcus lugdunensis 111A91 isolate assessed as bacterial counts at 5 times MIC after 24 hrs by time-kill curve method; outline: as §2
[7] = tested on: Staphylococcus lugdunensis; assay: Reduction of teicoplanin-tolerant Staphylococcus lugdunensis 111A91 isolate assessed as bacterial counts at 10 times MIC after 24 hrs by time-kill curve method; outline: as §2
[8] = tested on: Staphylococcus lugdunensis; assay: Reduction of teicoplanin-tolerant Staphylococcus lugdunensis 111A91 isolate assessed as bacterial counts at 20 times MIC after 24 hrs by time-kill curve method; outline: as §2
[9] = tested on: Staphylococcus lugdunensis; assay: Ratio of MBC to MIC against vancomycin-tolerant Staphylococcus lugdunensis 111A53 isolate
Outline: (§3)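 MBC/MIC by CLSI broth method, starting inoculum between 10^5 and 10^6 CFU/ml in Mueller-Hinton broth. Vancomycin and teicoplanin tested; S. aureus ATCC 25923 quality control included in each assay. Three separate assays, each ratio reported individually.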

[10] = tested on: Staphylococcus lugdunensis; assay: Ratio of MBC to MIC against teicoplanin-tolerant Staphylococcus lugdunensis 111A91 isolate; outline: as §3
[11] = tested on: Staphylococcus lugdunensis; assay: Antibacterial activity against coagulase-negative Staphylococcus lugdunensis 111A53 isolate assessed as bacterial counts at 10 times MIC after 6 hrs; outline: as §1
[12] = tested on: Staphylococcus lugdunensis; assay: Antibacterial activity against coagulase-negative Staphylococcus lugdunensis 111A91 isolate assessed as bacterial counts at 10 times MIC after 6 hrs; outline: as §1
[13] = tested on: Staphylococcus lugdunensis; assay: Antibacterial activity against coagulase-negative Staphylococcus lugdunensis isolate assessed as bacterial counts at 10 times MIC after 6 hrs; outline: as §1
[14] = tested on: Staphylococcus lugdunensis; assay: Antibacterial activity against coagulase-negative Staphylococcus lugdunensis ATCC 49576 assessed as bacterial counts at 10 times MIC after 6 hrs; outline: as §1
[15] = tested on: Staphylococcus lugdunensis; assay: Antibacterial activity against coagulase-negative Staphylococcus lugdunensis 111A223 isolate assessed as bacterial counts at 10 times MIC after 6 hrs; outline: as §1
[16] = tested on: Staphylococcus lugdunensis; assay: Antibacterial activity against coagulase-negative Staphylococcus lugdunensis ATCC 43809 assessed as bacterial counts at 10 times MIC after 6 hrs; outline: as §1
[17] = tested on: Staphylococcus lugdunensis; assay: Antibacterial activity against coagulase-negative Staphylococcus lugdunensis 111A229 isolate assessed as bacterial counts at 10 times MIC after 6 hrs; outline: as §1
Staphylococcus [18] = assay: Antibacterial activity against coagulase-negative Staphylococcus assessed as bacterial counts at 10 times MIC after 24 hrs; outline: as §1
[19] = tested on: Staphylococcus lugdunensis; assay: Antibacterial activity against coagulase-negative Staphylococcus lugdunensis 111A53 isolate assessed as bacterial counts at 10 times MIC after 24 hrs; outline: as §1
[20] = tested on: Staphylococcus lugdunensis; assay: Antibacterial activity against coagulase-negative Staphylococcus lugdunensis 111A91 isolate assessed as bacterial counts at 10 times MIC after 24 hrs; outline: as §1
[21] = tested on: Staphylococcus lugdunensis; assay: Antibacterial activity against coagulase-negative Staphylococcus lugdunensis isolate assessed as bacterial counts at 10 times MIC after 24 hrs; outline: as §1
[22] = tested on: Staphylococcus lugdunensis; assay: Antibacterial activity against coagulase-negative Staphylococcus lugdunensis ATCC 49576 assessed as bacterial counts at 10 times MIC after 24 hrs; outline: as §1
[23] = tested on: Staphylococcus lugdunensis; assay: Antibacterial activity against coagulase-negative Staphylococcus lugdunensis 111A223 isolate assessed as bacterial counts at 10 times MIC after 24 hrs; outline: as §1
[24] = tested on: Staphylococcus lugdunensis; assay: Antibacterial activity against coagulase-negative Staphylococcus lugdunensis ATCC 43809 assessed as bacterial counts at 10 times MIC after 24 hrs; outline: as §1
[25] = tested on: Staphylococcus lugdunensis; assay: Antibacterial activity against coagulase-negative Staphylococcus lugdunensis 111A229 isolate assessed as bacterial counts at 10 times MIC after 24 hrs; outline: as §1
[26] = tested on: Staphylococcus lugdunensis; assay: Reduction of vancomycin-tolerant Staphylococcus lugdunensis 111A53 isolate assessed as bacterial counts at 5 times MIC after 6 hrs by time-kill curve method; outline: as §2
[27] = tested on: Staphylococcus lugdunensis; assay: Reduction of vancomycin-tolerant Staphylococcus lugdunensis 111A53 isolate assessed as bacterial counts at 10 times MIC after 6 hrs by time-kill curve method; outline: as §2
[28] = tested on: Staphylococcus lugdunensis; assay: Reduction of vancomycin-tolerant Staphylococcus lugdunensis 111A53 isolate assessed as bacterial counts at 20 times MIC after 6 hrs by time-kill curve method; outline: as §2
[29] = tested on: Staphylococcus lugdunensis; assay: Reduction of vancomycin-tolerant Staphylococcus lugdunensis 111A53 isolate assessed as bacterial counts at 5 times MIC after 24 hrs by time-kill curve method; outline: as §2
[30] = tested on: Staphylococcus lugdunensis; assay: Reduction of vancomycin-tolerant Staphylococcus lugdunensis 111A53 isolate assessed as bacterial counts at 10 times MIC after 24 hrs by time-kill curve method; outline: as §2

Compound: CN[C@H](CC(C)C)C(=O)N[C@H]1C(=O)N[C@@H](CC(N)=O)C(=O)N[C@H]2C(=O)N[C@H]3C(=O)N[C@H](C(=O)N[C@H](C(=O)O)c4cc(O)cc(O)c4-c4cc3ccc4O)[C@H](O)c3ccc(c(Cl)c3)Oc3cc2cc(c3O[C@@H]2O[C@H](CO)[C@@H](O)[C@H](O)[C@H]2O[C@H]2C[C@](C)(N)[C@H](O)[C@H](C)O2)Oc2ccc(cc2Cl)[C@H]1O [VANCOMYCIN]
- deltalog10CFU/ml (Staphylococcus [1]): -2.98
- log10CFU/ml [2]: -1.74
- log10CFU/ml [3]: -1.16
- log10CFU/ml [4]: -0.31
- log10CFU/ml [5]: -0.56
- log10CFU/ml [6]: -3.9
- log10CFU/ml [7]: -3.53
- log10CFU/ml [8]: -2.83
- Ratio [9]: 8
- Ratio [10]: 64
- deltalog10CFU/ml [11]: -0.31
- deltalog10CFU/ml [12]: -0.31
- deltalog10CFU/ml [13]: -1.17
- deltalog10CFU/ml [14]: -1.38
- deltalog10CFU/ml [15]: -0.67
- deltalog10CFU/ml [16]: -0.21
- deltalog10CFU/ml [17]: -2.24
- deltalog10CFU/ml (Staphylococcus [18]): -4.8
- deltalog10CFU/ml [19]: -1.94
- deltalog10CFU/ml [20]: -3.53
- deltalog10CFU/ml [21]: -4.1
- deltalog10CFU/ml [22]: -3.91
- deltalog10CFU/ml [23]: -1.65
- deltalog10CFU/ml [24]: -2.18
- deltalog10CFU/ml [25]: -2.42
- log10CFU/ml [26]: -0.05
- log10CFU/ml [27]: -0.31
- log10CFU/ml [28]: -0.07
- log10CFU/ml [29]: -1.72
- log10CFU/ml [30]: -1.94
